{
  "source": "ChEMBL document CHEMBL1759890",
  "about": "“3,5-Disubstituted-indole-7-carboxamides: the discovery of a novel series of potent, selective inhibitors of IKK-β” (Bioorg Med Chem Lett, 2011)",
  "key": {"[1]": {"target": "T1, Serine/threonine-protein kinase TBK1 (Homo sapiens, UniProt Q9UHD2)", "T1 sequence (Q9UHD2 whole entry)": "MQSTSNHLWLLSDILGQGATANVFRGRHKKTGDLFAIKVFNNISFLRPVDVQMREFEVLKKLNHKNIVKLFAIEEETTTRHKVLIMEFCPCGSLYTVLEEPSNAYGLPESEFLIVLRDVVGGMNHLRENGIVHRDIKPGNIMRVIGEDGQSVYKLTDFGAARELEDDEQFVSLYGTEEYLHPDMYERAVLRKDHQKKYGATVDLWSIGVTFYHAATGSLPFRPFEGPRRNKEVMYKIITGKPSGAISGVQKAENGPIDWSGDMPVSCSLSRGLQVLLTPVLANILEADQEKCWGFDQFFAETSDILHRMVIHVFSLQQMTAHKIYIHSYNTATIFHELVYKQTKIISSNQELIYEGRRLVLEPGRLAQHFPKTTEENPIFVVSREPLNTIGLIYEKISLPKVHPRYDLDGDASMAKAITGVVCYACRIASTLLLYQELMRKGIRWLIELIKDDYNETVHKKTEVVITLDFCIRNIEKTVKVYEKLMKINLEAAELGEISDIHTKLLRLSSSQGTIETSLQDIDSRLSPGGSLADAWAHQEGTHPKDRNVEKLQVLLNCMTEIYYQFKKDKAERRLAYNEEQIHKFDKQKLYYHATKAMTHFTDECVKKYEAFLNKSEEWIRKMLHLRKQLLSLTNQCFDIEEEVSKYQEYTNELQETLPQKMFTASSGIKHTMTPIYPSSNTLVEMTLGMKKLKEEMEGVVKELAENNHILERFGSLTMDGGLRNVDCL", "assay": "Inhibition of TBK-1"}, "PBMC": {"test_system": "PBMC", "assay": "Antiinflammatory activity in human PBMC assessed as inhibition of LPS-induced TNF-alpha production", "type": "functional, cell-based", "in_short": "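Human peripheral blood mononuclear cells stimulated with LPS. Read-out is inhibition of TNF-α production, reported as pIC50.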"}, "[2]": {"target": "T2, Inhibitor of nuclear factor kappa-B kinase subunit alpha (Homo sapiens, UniProt O15111)", "T2 sequence (O15111 whole entry)": "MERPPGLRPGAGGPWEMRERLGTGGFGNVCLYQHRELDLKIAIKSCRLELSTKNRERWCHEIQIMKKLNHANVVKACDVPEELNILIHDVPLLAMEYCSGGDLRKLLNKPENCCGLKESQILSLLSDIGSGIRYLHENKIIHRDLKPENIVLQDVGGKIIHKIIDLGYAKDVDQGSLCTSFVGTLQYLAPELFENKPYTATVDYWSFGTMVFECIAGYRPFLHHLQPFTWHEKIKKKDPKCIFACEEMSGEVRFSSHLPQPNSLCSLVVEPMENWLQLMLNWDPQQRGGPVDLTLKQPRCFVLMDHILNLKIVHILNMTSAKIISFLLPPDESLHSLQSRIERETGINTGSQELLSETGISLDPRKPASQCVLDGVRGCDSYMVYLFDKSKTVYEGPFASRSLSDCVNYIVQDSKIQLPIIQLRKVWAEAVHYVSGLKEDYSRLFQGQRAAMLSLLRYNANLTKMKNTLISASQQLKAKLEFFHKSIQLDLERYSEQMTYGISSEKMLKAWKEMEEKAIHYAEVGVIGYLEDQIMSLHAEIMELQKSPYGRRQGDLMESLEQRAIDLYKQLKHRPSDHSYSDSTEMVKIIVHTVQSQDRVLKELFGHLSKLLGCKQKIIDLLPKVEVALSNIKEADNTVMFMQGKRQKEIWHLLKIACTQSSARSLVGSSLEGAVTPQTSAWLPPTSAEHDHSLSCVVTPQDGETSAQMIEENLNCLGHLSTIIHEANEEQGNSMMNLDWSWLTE", "assay": "Inhibition of IKK-alpha", "in_short": "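Done the same way as the IKK-β TR-FRET assay but with 6-His-tagged full-length IKK-α. Buffer is 50 mM HEPES, 10 mM MgCl₂, 1 mM CHAPS pH 7.4, 1 mM DTT, 0.01% w/v BSA. GST-IκBα substrate 25 nM final, ATP 1 μM final, DMSO below 5% final. Error about ±0.3 log units.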"}, "[3]": {"target": "T3, Inhibitor of nuclear factor kappa-B kinase subunit beta (Homo sapiens, UniProt O14920)", "T3 sequence (O14920 whole entry)": "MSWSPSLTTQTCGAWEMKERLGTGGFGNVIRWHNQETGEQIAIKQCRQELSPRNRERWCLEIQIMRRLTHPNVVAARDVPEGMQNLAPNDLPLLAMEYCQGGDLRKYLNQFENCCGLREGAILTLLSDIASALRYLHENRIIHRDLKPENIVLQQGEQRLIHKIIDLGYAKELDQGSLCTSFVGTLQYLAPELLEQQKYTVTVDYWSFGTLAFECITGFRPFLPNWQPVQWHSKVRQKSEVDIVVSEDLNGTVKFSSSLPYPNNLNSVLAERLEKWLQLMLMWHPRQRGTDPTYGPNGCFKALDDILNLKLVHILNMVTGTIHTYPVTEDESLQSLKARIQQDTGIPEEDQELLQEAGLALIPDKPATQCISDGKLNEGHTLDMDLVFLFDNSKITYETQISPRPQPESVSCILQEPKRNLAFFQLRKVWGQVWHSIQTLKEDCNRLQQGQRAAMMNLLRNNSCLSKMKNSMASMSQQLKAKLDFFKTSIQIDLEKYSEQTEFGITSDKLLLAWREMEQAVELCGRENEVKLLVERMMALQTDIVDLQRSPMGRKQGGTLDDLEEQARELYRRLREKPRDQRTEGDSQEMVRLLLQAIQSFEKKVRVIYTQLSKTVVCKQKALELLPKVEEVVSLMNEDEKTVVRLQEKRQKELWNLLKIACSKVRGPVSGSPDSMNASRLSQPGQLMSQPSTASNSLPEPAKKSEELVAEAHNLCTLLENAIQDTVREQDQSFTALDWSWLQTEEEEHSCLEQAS", "assay": "Inhibition of IKK-beta"}, "[4]": {"target": "Tyrosine-protein kinase BTK (Homo sapiens, UniProt Q06187)", "sequence (Q06187 whole entry)": "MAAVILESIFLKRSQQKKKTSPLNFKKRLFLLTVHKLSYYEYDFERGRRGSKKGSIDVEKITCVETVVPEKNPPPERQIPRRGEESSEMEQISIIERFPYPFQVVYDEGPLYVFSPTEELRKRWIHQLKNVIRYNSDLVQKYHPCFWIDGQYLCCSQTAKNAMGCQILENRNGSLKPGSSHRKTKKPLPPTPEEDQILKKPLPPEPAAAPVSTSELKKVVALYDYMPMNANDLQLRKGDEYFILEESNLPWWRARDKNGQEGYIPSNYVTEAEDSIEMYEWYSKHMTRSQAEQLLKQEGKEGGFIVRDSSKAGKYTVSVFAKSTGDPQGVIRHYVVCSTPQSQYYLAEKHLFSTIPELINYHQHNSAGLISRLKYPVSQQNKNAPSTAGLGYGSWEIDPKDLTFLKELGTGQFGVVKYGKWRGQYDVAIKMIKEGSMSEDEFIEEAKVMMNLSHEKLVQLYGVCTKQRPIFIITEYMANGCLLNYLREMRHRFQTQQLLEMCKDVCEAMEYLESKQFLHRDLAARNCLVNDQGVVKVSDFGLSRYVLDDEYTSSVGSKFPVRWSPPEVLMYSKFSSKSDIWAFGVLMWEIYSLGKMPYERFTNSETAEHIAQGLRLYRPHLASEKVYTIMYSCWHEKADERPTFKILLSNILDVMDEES", "assay": "Inhibition of BTK"}},
  "data": [
    {"smiles": "CCCS(=O)(=O)N1CCC(c2c[nH]c3c(C(N)=O)cc(-c4ccccc4)cc23)CC1", "values": [
      {"measurement": "IC50", "setting": "[1]", "result": "> 3160", "unit": "nM"},
      {"measurement": "IC50", "setting": "PBMC", "result": 631, "unit": "nM"},
      {"measurement": "IC50", "setting": "[2]", "result": 2000, "unit": "nM"},
      {"measurement": "IC50", "setting": "[3]", "result": 12.6, "unit": "nM"},
      {"measurement": "IC50", "setting": "[4]", "result": 1580, "unit": "nM"}
    ]}
  ]
}
